Assay results: ChEMBL document CHEMBL4052723, “A novel inhibitor of farnesyltransferase with a zinc site recognition moiety and a farnesyl group” (Bioorg Med Chem Lett, 2017)
The source made the active and inactive calls. The calls are words filed in the database; no cut-off is given here.

Experiments:
[1] = Inhibition of human protein farnesyltransferase using dansyl peptide containing CAAX as substrate in presence of farnesyl pyrophosphate after 15 mins by fluorescence assay
[2] = test system: BXPC-3; assay: Antiproliferative activity against human BxPC3 cells at 0.5 to 10 uM after 2 days by trypan blue staining based assay; format: functional, cell-based
Outline: (§1)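 Cells (AsPC-1, K-Ras mutant; or BxPC-3) were seeded at 1.0 × 10^4 per well and grown 1 d at 37 °C. The disulfide prodrug form was then added, and cells were incubated 2 days. At 0, 1 and 2 days after addition, cells were detached and stained with 0.4% trypan blue. Unstained (living) cells were counted.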

[3] = test system: ASPC1; assay: Antiproliferative activity against human AsPC1 cells expressing K-Ras mutant at 10 uM after 1 day in presence of DTT by trypan blue staining based assay; format: functional, cell-based
[4] = test system: ASPC1; assay: Antiproliferative activity against human AsPC1 cells expressing K-Ras mutant at 0.5 to 10 uM after 2 days by trypan blue staining based assay; format: functional, cell-based; outline: as §1
[5] = species on record: Homo sapiens; assay: Inhibition of human protein farnesyltransferase assessed as enzyme activity in presence of Zn2+ ions (reference value: 49%); set-up: scale not given: the % may be the effect or the level left
[6] = species on record: Homo sapiens; assay: Inhibition of human protein farnesyltransferase assessed as enzyme activity in presence of Fe2+ ions (reference value: 49%); set-up: scale not given: the % may be the effect or the level left
[7] = species on record: Homo sapiens; assay: Inhibition of human protein farnesyltransferase assessed as enzyme activity in presence of Co2+ ions (reference value: 49%); set-up: scale not given: the % may be the effect or the level left
[8] = species on record: Homo sapiens; assay: Inhibition of human protein farnesyltransferase assessed as enzyme activity in presence of Cu2+ ions (reference value: 49%); set-up: scale not given: the % may be the effect or the level left
[9] = species on record: Homo sapiens; assay: Inhibition of human protein farnesyltransferase assessed as enzyme activity in presence of Ni2+ ions (reference value: 49%); set-up: scale not given: the % may be the effect or the level left
[10] = species on record: Homo sapiens; assay: Inhibition of human protein farnesyltransferase assessed as enzyme activity in presence of Ca2+ ions (reference value: 49%); set-up: scale not given: the % may be the effect or the level left
[11] = test system: ASPC1; assay: Antiproliferative activity against human AsPC1 cells expressing K-Ras mutant after 2 days by trypan blue staining based assay; format: functional, cell-based; outline: as §1

| SMILES | IC50 [1] [nM] | Activity [2] | Activity [3] | Activity [4] | Activity [5] [%] | Activity [6] [%] | Activity [7] [%] | Activity [8] [%] | Activity [9] [%] | Activity [10] [%] | Activity [11] |
| --- | --- | --- | --- | --- | --- | --- | --- | --- | --- | --- | --- |
| CC(C)=CCC/C(C)=C/CC/C(C)=C/COC(=O)Nc1cc(CNCCS)nc(CNCCS)c1 | 900 | Active | Active | Active | – | – | – | – | – | – | – |
| SCCNCc1cc(-c2cccc3ccccc23)cc(CNCCS)n1 | – | – | – | – | 100 | 38 | 66 | 47 | 67 | 48 | – |
| CCCCCCCCCCCCOC(=O)Nc1cc(CNCCS)nc(CNCCS)c1 | 2000 | – | Active | – | – | – | – | – | – | – | Dose-dependent effect |
